Legend:
[1] = Fraction unbound in 10% human plasma by equilibrium dialysis; assay type: ADME, cell-free; details: 10% plasma
Summary of the method: (§1)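 Equilibrium dialysis from DMSO stock in 10% plasma, either Alderley Park Han Wistar rat plasma or human plasma.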

[2] = Fraction unbound in mouse plasma by equilibrium dialysis; assay type: ADME, cell-free
Cytochrome P450 3A4 = Cytochrome P450 3A4 (Homo sapiens, UniProt P08684); assay: Inhibition of CYP3A4 in human liver microsomes; assay type: ADME
Summary of the method: (§2)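 High-throughput human liver microsome assay across a panel of five CYP isoforms, giving IC50.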

[3] = Efflux ratio of apparent permeability in MDCK cells at 10 uM; assay type: ADME, cell-based, Canis lupus familiaris; details: dog
Summary of the method: (§3)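 Compound at 10 μM incubated on cultured Caco-2 or MDCK cells. Permeability was measured apical-to-basolateral and basolateral-to-apical, and efflux ratio was taken as (B to A)/(A to B).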

[4] = Oral bioavailability in rat at 1 mg/kg; assay type: ADME, organism-based; details: in vivo
Summary of the method: (§4)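 Single IV dose of 0.5 mg/kg and oral dose of 1 mg/kg in rat and dog. Both routes were formulated in 5% DMSO:95% hydroxypropyl β-cyclodextrin (30% w/v), at 1 mL/kg IV and 4 mL/kg PO.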

[5] = Apparent permeability in MDCK cells at 10 uM; assay type: ADME, cell-based, Canis lupus familiaris; details: dog; summary of the method: as §3
Mus musculus [6] = assay: In vivo antagonist activity at ERalpha in tumor of human MCF7 cells xenografted in po dosed SCID CB17 mouse assessed as reduction in PR levels administered once daily for 3 days measured after 24 hrs post last dose by Western blot analysis; assay type: functional, organism-based
Summary of the method: (§5)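 Male SCID mice carried a 0.5 mg/21 day s.c. estrogen pellet, with 5x10^6 MCF-7 cells implanted s.c. in the hind flank 24 h later. Groups of 5 were randomised at 0.5–0.8 cm³ and gavaged once daily for 3 d in PEG400/Captisol/water vehicle at 10 ml/kg. Tumours were taken 24 h post-dose, and PR was read by Western blot normalized to vinculin.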

Estrogen receptor [7] = molecular target: T1, Estrogen receptor (Homo sapiens, UniProt P03372); assay: Induction of ERalpha degradation in human MCF7 cells assessed as reduction in ERalpha protein expression after 5 hrs in presence of […] tamoxifen by formaldehyde-staining based assay; assay type: cell-based
T1 sequence (P03372 whole entry): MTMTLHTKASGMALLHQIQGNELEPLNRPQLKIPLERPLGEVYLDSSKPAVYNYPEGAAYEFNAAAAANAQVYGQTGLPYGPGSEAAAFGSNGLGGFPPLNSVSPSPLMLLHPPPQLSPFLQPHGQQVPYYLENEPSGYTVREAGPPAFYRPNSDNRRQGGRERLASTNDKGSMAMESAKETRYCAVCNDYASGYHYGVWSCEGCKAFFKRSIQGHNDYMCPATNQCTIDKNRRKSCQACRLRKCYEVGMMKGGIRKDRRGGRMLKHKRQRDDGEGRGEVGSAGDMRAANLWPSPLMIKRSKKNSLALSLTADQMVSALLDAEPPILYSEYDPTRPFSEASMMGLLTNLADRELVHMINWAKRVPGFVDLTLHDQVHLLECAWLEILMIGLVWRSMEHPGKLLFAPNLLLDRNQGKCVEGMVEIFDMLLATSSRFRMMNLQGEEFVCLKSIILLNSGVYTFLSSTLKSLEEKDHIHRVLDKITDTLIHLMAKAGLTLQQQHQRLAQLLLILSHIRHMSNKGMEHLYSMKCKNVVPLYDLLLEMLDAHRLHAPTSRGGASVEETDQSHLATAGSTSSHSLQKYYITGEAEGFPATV

[8] = molecular target: Voltage-gated inwardly rectifying potassium channel KCNH2 (Homo sapiens, UniProt Q12809); assay: Inhibition of human ERG by plate based planar patch clamp assay
[9] = Fraction unbound in Alderley Park Han Wistar rat plasma by equilibrium dialysis; assay type: ADME, cell-free; summary of the method: as §1
[10] = Stability in pH 7.4 deuterated buffer by 1H NMR spectroscopy; assay type: physicochemical
Summary of the method: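 Compound diluted from a 25 mM DMSO-d6 stock to a final 1 mM in each deuterated buffer. Followed by ¹H NMR (500 MHz, water suppression, 64 scans) and LC-MS at 0, 24, 72 and 192 h (8 days).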

Estrogen receptor [11] = molecular target: T1, Estrogen receptor; assay: Binding affinity to recombinant human GST-tagged ERalpha LBD expressed in baculovirus-infected insect cells by lantha screen assay
[12] = Volume of distribution at steady state in dog at 0.5 mg/kg, iv or 1 mg/kg, po; assay type: ADME, organism-based, Canis lupus familiaris; details: in vivo, read-out: Vdss; summary of the method: as §4
Cytochrome P450 2D6 = Cytochrome P450 2D6 (Homo sapiens, UniProt P10635); assay: Inhibition of CYP2D6 in human liver microsomes; assay type: ADME; summary of the method: as §2
[13] = Half life in rat at 0.5 mg/kg, iv or 1 mg/kg, po; assay type: ADME, organism-based; details: in vivo; summary of the method: as §4
[14] = Volume of distribution at steady state in rat at 0.5 mg/kg, iv or 1 mg/kg, po; assay type: ADME, organism-based; details: in vivo, read-out: Vdss; summary of the method: as §4
[15] = Efflux ratio of apparent permeability in human Caco2 cells at 10 uM; assay type: ADME, cell-based; details: Caco-2; summary of the method: as §3
[16] = Lipophilicity, log D of the compound at pH 7.4 by shake flask method; assay type: physicochemical; details: buffer
Summary of the method: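 Shake-flask measurement of logD at pH 7.4.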

Mus musculus [17] = assay: In vivo antagonist activity at ERalpha in tumor of human MCF7 cells xenografted in SCID CB17 mouse assessed as reduction in normalized PR levels at 50 mg/kg, po administered once daily for 3 days measured after 24 hrs post last dose by Western blot analysis relative to control; assay type: functional; set-up: scale not given: the % may be the effect or the level left; summary of the method: as §5
Estrogen receptor [18] = molecular target: T1, Estrogen receptor; assay: Induction of ERalpha degradation in human MCF7 cells assessed as reduction in ERalpha protein expression after 5 hrs by formaldehyde-staining based assay; assay type: cell-based
[19] = Half life in dog at 0.5 mg/kg, iv or 1 mg/kg, po; assay type: ADME, organism-based, Canis lupus familiaris; details: in vivo; summary of the method: as §4
[20] = molecular target: T2, Estrogen receptor (Homo sapiens) (UniProt P03372); assay: Antagonist activity at ERalpha in human MCF7 cells assessed as inhibition of estradiol-driven cell growth measured after overnight incubation by SYTOX green-based assay
T2 sequence (whole entry): T1 sequence (P03372 whole entry)
Summary of the method: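 MCF-7 cells grown at 37 °C, 5% CO₂, humidified, in phenol red-free RPMI1640 with 5% charcoal-stripped FCS and 2 mmol/L glutamine. Compounds held as 10 mmol/L DMSO stocks under nitrogen. Proliferation read in the presence of 0.1 nM estradiol.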

Cytochrome P450 2C9 = Cytochrome P450 2C9 (Homo sapiens, UniProt P11712); assay: Inhibition of CYP2C9 in human liver microsomes; assay type: ADME; summary of the method: as §2
Estrogen receptor [21] = molecular target: T1, Estrogen receptor; assay: Antagonist activity at ERalpha in human MCF7 cells assessed as inhibition of estradiol-driven PR response by microplate cytometry; assay type: cell-based
[22] = Fraction unbound in dog plasma by equilibrium dialysis; assay type: ADME, cell-free, Canis lupus familiaris
[23] = AUC in rat at 1 mg/kg, po; assay type: ADME, organism-based; details: in vivo, read-out: AUC; summary of the method: as §4
[24] = Intrinsic clearance in dog hepatocytes assessed per million cells; assay type: ADME, cell-based, Canis lupus familiaris, Hepatocyte; details: read-out: CLH
Summary of the method: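 Rate of metabolism (µl/min/10⁶ cells) measured from DMSO stock in isolated hepatocytes diluted to 1x10⁶ cells/mL.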

Estrogen receptor [25] = molecular target: T1, Estrogen receptor; assay: Induction of ERalpha degradation in human MCF7 cells assessed as reduction in ERalpha protein expression after 5 hrs in absence of […] tamoxifen by formaldehyde-staining based assay; assay type: cell-based
[26] = AUC in dog at 1 mg/kg, po; assay type: ADME, organism-based, Canis lupus familiaris; details: in vivo; summary of the method: as §4
Estrogen receptor [27] = molecular target: T1, Estrogen receptor; assay: Agonist activity at ERalpha in human MCF7 cells assessed as effect on PR protein expression after 5 hrs by formaldehyde-staining based assay; assay type: cell-based

Voltage-gated inwardly rectifying potassium channel KCNH2, sequence (Q12809 whole entry): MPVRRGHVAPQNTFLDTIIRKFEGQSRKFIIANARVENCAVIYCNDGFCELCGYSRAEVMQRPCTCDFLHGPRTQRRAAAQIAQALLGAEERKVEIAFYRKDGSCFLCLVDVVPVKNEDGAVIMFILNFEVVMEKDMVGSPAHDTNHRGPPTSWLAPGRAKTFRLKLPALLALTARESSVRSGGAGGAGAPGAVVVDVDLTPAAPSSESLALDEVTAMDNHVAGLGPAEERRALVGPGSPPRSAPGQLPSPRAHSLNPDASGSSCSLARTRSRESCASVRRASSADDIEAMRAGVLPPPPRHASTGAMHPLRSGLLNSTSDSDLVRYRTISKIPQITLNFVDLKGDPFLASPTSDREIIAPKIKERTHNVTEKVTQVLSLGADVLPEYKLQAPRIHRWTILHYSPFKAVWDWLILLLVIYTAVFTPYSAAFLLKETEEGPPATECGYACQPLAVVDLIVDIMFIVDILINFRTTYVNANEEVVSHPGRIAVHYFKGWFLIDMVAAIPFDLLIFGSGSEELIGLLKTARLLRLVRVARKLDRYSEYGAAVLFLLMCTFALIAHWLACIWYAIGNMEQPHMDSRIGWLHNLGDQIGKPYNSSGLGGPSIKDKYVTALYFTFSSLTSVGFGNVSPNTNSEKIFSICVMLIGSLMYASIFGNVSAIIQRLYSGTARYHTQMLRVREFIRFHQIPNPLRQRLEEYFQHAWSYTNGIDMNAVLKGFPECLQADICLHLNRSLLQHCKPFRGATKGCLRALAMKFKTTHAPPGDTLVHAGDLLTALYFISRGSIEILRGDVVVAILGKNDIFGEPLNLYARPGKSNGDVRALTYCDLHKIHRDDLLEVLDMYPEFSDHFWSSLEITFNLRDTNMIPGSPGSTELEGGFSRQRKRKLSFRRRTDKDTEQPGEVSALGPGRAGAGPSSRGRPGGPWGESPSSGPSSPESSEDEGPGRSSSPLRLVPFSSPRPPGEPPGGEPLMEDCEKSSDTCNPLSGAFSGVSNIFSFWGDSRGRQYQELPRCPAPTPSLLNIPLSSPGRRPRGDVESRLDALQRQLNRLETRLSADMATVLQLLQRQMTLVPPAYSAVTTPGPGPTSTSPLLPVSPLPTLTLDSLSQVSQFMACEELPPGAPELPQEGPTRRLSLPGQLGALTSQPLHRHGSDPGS
Cytochrome P450 2C9, sequence (P11712 whole entry): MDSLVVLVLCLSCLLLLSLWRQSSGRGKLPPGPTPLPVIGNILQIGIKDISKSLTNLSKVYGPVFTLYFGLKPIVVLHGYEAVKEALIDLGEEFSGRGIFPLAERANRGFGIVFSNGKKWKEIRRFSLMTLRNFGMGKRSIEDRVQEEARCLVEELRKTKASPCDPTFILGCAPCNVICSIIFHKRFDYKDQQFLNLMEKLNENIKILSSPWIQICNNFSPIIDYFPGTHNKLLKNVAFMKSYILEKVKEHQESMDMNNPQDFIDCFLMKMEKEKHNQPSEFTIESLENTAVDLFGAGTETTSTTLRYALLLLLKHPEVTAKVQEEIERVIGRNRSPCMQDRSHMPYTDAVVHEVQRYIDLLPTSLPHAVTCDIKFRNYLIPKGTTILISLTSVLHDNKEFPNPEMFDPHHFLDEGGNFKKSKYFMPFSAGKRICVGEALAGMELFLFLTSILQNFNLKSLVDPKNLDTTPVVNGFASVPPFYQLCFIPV
Cytochrome P450 2D6, sequence (P10635 whole entry): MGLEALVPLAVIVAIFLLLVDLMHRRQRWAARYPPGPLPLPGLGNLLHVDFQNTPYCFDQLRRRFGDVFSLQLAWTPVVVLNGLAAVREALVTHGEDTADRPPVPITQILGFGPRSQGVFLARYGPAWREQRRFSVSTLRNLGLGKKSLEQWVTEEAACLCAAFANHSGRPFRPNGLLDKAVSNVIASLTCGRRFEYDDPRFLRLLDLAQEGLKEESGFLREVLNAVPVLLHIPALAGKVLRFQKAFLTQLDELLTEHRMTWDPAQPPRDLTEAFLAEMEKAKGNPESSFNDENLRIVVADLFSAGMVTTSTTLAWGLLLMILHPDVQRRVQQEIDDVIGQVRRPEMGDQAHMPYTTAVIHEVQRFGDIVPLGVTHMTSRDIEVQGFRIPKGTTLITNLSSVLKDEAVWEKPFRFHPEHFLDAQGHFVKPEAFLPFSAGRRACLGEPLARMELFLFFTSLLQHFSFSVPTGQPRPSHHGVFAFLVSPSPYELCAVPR
Cytochrome P450 3A4, sequence (P08684 whole entry, canonical isoform): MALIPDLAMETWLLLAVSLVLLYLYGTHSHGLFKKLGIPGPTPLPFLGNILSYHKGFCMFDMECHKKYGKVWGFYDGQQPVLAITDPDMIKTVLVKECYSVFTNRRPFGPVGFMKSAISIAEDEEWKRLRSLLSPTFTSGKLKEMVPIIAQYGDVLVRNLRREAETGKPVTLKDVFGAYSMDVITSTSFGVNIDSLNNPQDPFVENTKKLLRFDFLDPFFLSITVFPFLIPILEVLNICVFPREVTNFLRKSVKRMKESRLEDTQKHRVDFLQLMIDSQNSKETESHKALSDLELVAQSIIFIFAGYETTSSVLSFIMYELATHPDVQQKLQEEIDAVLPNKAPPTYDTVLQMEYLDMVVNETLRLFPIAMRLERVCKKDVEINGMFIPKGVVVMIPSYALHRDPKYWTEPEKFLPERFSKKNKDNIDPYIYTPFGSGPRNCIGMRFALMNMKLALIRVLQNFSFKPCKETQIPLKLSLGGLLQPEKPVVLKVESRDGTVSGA

Structure (SMILES): C[C@@H]1Cc2c(ccc3[nH]ncc23)[C@@H](c2c(F)cc(/C=C/C(=O)O)cc2F)N1CC(C)(C)F
- fraction unbound [1]: 0.0058
- fraction unbound [2]: 0.0095
- IC50 (Cytochrome P450 3A4): 13000 nM
- efflux ratio at 10 µM [3]: 0.6
- bioavailability [4]: 31%
- Papp at 10 µM [5]: 11 ×10⁻⁶ cm/s
- Activity (Mus musculus [6]): Dose-dependent effect
- IC50 (Estrogen receptor [7]): 7.94 nM
- IC50 [8]: > 100000 nM
- fraction unbound [9]: 0.0083
- Stability [10]: Stable
- IC50 (Estrogen receptor [11]): 0.316 nM
- Vd [12]: 0.58 L/kg
- IC50 (Cytochrome P450 2D6): > 30000 nM
- half-life [13]: 1.2 h
- Vd [14]: 1.6 L/kg
- efflux ratio at 10 µM [15]: 1.4
- logD [16]: 2.6
- Activity (Mus musculus [17]): 93%
- IC50 (Estrogen receptor [18]): 0.251 nM
- half-life [19]: 6.1 h
- Activity [20]: Dose-dependent effect
- IC50 (Cytochrome P450 2C9): 2500 nM
- IC50 (Estrogen receptor [21]): 1 nM
- fraction unbound [22]: 0.0032
- AUC [23]: 0.83 µM·h
- hepatocyte CLint [24]: 17 µL/min/1e6 cells
- IC50 (Estrogen receptor [25]): 0.251 nM
- AUC [26]: 3.2 µM·h
- IC50 (Estrogen receptor [27]): > 3160 nM
